In PubChem BioAssay AID504775 (Broad Institute, 2011):
In all, about 320,000 compounds went through this assay and about 310 (0.097%) were called active.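 Rule for the calls: active = mean replicate activation of at least 60% and every replicate at or above 60%; inconclusive = mean or all-replicate condition met, but not both; inactive = mean below 60% and not all replicates reaching 60%.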 The list comes from a sample in which actives are over-represented; it also holds similar structures and randomly drawn compounds.

Assay: enhancers of HDL lipid transfer via mSR-BI – ldlA[mSR-BI] CHO cells, DiI fluorescence, primary screen (AID 504775);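 note: 0% = median plate neutral-control signal and 100% = twice that signal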
Details: DiI-HDL uptake fluorescence, 3 h, at 12.5 µM, hits give high values, 100 = double the neutral-control signal
How it was run: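 Test system: SR-BI-overexpressing, LDLR-lacking CHO cells. Measured by: DiI fluorescence, bottom read. Medium: Ham's F12 with 0.5% BSA, HEPES 25 mM, pH 7.4. Timing: 3 h uptake period with compound, 37 °C.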

Row | Compound | activation
1 | O=[N+]([O-])c1ccc(NS(=O)(=O)c2ccccc2)c(Cl)c1 | 84.4% (active)
2 | O=[N+]([O-])c1ccc(N=NNc2ccc([N+](=O)[O-])cc2)cc1 | 5.77% (inactive)
3 | CN(CCc1ccccc1)C(=O)c1cccc(NC(=O)Cc2cccc(NC(=O)C3CCCN(C(=O)CCc4ccccc4)C3)c2)c1 (stereo not drawn) | -78.5% (inactive)
4 | CC(C)Cc1nnc(N)s1 | 10.1% (inactive)
5 | O=C(Cc1ccccc1)NNS(=O)(=O)c1ccc([N+](=O)[O-])cc1 | -11.7% (inactive)
6 | COc1ccc(/C=C/C(=O)OCC(=O)N2CCN(S(=O)(=O)c3ccc(C)cc3C)CC2)cc1OC | -71.9% (inactive)
7 | Cc1cc(OCCCC(=O)Nc2cc(S(=O)(=O)N3CCOCC3)ccc2N2CCOCC2)ccc1Cl | -17.2% (inactive)
8 | NC(=O)c1ncn([C@@H]2O[C@H](CN=C3NS(=O)(=O)c4ccccc43)[C@@H](O)[C@H]2O)n1 | 74.1% (active)
9 | Cc1ccccc1N1CCN(C(=O)c2cccnc2)CC1 | 2.45% (inactive)
10 | COc1ccc(CNCCCNCc2ccc(OC)c(OC)c2)cc1OC | 4.58% (inactive)
11 | O=S(=O)(Cc1ccc(Cl)cc1Cl)c1ccc(Cl)cc1 | -15.8% (inactive)
12 | C1=C(N2CCOCC2)/C(=C/c2nc3ccccc3[nH]2)CC1 | 6.52% (inactive)
13 | Cc1ccc(S(=O)(=O)CCC(=O)OCC(=O)N(C)Cc2ccccc2)cc1 | 31.8% (inactive)
14 | COc1ccc(CNC(=O)COC(=O)C2=Cc3ccccc3OC2)cc1 | 3.54% (inactive)
15 | O=C(NNC(=O)c1ccccc1O)c1ccccc1O | -124% (inactive)
16 | C=CCOC(=O)N1CCC2CC1c1cc(-c3ccc(OC)cc3)ccc12 (stereo not drawn) | 4.14% (inactive)
17 | C/C(=N\Nc1ccccc1)c1cccs1 | 13.7% (inactive)
18 | CSCCC(NC(=O)COc1ccccc1)C(=O)N1CCN(c2cccc(C(F)(F)F)c2)CC1 (stereo not drawn) | -13.3% (inactive)
19 | O=c1oc2ccccc2c(=O)c2ccccc12 | 23.4% (inactive)
20 | CN(Cc1ccccc1)C(=O)c1ccc(NC2=NC3CS(=O)(=O)CC3S2)cc1 (stereo not drawn) | -2.73% (inactive)
21 | O=C(Nc1c(Br)cc2c(c1Br)Cc1cc([N+](=O)[O-])ccc1-2)C(Cl)Cl | -60.9% (inactive)
22 | O=c1nc(NO)ccn1C1CCCO1 (stereo not drawn) | 15.7% (inactive)
23 | CCCOc1ccccc1C(=O)NCCCC(=O)O | 21.5% (inactive)
24 | CCN(CC)CCCC(C)n1c2nc(=O)[nH]c(=O)c-2nc2cc(Cl)ccc21 (stereo not drawn) | -9.91% (inactive)
25 | COC1=NC2=NCCN2C(OC)=N1 | 7.98% (inactive)

Row | Compound | activation
26 | Cc1cc([N+](=O)[O-])c(=O)[nH]c1C | 9.21% (inactive)
27 | COC1=CC(=O)OC(C)(c2ccccc2)C1 (stereo not drawn) | -8.07% (inactive)
28 | NNc1cccc(C=Cc2ccccc2)cc1=O | -16.6% (inactive)
29 | Nc1ccc2c(c1)C(O)c1ccc(Cl)cc1-2 (stereo not drawn) | 14.5% (inactive)
30 | NC(=O)c1ncn([C@@H]2O[C@H](CNCc3cnc(N4CCOCC4)s3)[C@@H](O)[C@H]2O)n1 | -12% (inactive)
31 | O=C(NN=CC=Cc1ccccc1)C(O)C(O)C(=O)NN=CC=Cc1ccccc1 (stereo not drawn) | -3.92% (inactive)
32 | CC(C)=CCc1ccc(O)c(=O)cc1C(C)C | -12.4% (inactive)
33 | COc1cc2c(cc1OC)C1C(=O)c3cc(OS(C)(=O)=O)c(OC)cc3C1N(C)C2=O (stereo not drawn) | 1.01% (inactive)
34 | CC(NC(=O)c1ccccc1)C(=O)Nc1ccccc1 (stereo not drawn) | -16.6% (inactive)
35 | COC1=CC(=O)OC(c2ccc(OC)cc2)C1 (stereo not drawn) | 14.1% (inactive)
36 | Nc1ccc2c(c1)C(=Cc1cccnc1)c1ccccc1-2 | -10.7% (inactive)
37 | Cc1ccc(C)c(S(=O)(=O)N(C)c2ccc(OC(=O)C3CCN(C(=O)c4ccc(F)cc4)CC3)cc2)c1 | -12.3% (inactive)
38 | O=C1CC(c2ccccc2)C(c2ccccc2)=NN1 (stereo not drawn) | 1.49% (inactive)
39 | COc1ccc(C(CNC(=O)c2cc(S(=O)(=O)Nc3cccc(C)c3)ccc2C)N2CCCC2)cc1 (stereo not drawn) | 21% (inactive)
40 | CC1CN(Cc2ccco2)C(=S)N(c2ccccc2)C1=O (stereo not drawn) | 33.1% (inactive)
41 | c1ccc2cc3c(NCCN4CCOCC4)ccnc3cc2c1 | 30.5% (inactive)
42 | COc1ccc(CNC(=O)C[C@H]2C[C@H](C(=O)N3CCOCC3)[C@@]3(CCC4CCCC4)c4[nH]c5ccc(Cl)cc5c4CCN3C2=O)cc1OC | -30.3% (inactive)
43 | COc1cc(NC(=S)NCc2ccc(S(N)(=O)=O)cc2)cc(OC)c1 | 1.73% (inactive)
44 | O=C1C(Cl)=C(Oc2ccccc2)C(=O)c2ccccc21 | -13.1% (inactive)
45 | COc1ccc(-c2sc3ccccc3c2-c2ccc(OCCN3CCOCC3)cc2)cc1 | -39.3% (inactive)
46 | CCN(CC)S(=O)(=O)c1cccc(NC(=O)c2ccc(S(=O)(=O)N3CCCC3)cc2)c1 | -41.2% (inactive)
47 | COc1cc2c(cc1CNC[C@H]1O[C@@H](n3cnc(C(N)=O)n3)[C@H](O)[C@@H]1O)OCO2 | 13.6% (inactive)
48 | c1ccc2[nH]c(NCCN3CCOCC3)nc2c1 | 62.8% (active)
49 | Nc1cc(=O)n(Cc2ccccc2)c(=O)n1Cc1ccccc1 | -0.22% (inactive)
50 | CN1C(c2ccc(F)cc2)=CS/C1=C(/C#N)c1nnc2n1-c1ccccc1SC2 | -32.2% (inactive)

Row | Compound | activation
51 | COC(=O)Cc1c(-c2[nH]c3ccccc3c2CC(=O)OC)[nH]c2ccccc12 | -37.9% (inactive)
52 | CCCCNCCS(=O)(=O)NCc1ccccc1 | 2.76% (inactive)
53 | CC1=CC(=NNS(=O)(=O)c2ccc([N+](=O)[O-])cc2)CC(C)(C)C1 | 27.7% (inactive)
54 | NC(=NC(=O)c1ccccc1)N1CCOCC1 | 1.4% (inactive)
55 | Cc1ccccc1N(C(=O)CNC(=O)c1cccs1)C(C(=O)NC1CCCC1)c1ccncc1 (stereo not drawn) | 4.44% (inactive)
56 | O=C1CC(c2ccccc2)C(=O)N2C(=O)CC(c3ccccc3)C(=O)N12 (stereo not drawn) | 16.5% (inactive)
57 | CCCCC(=O)NC(c1ccc(OC)c(OC)c1)c1ccc2cccnc2c1O (stereo not drawn) | -3.38% (inactive)
58 | O=C(NCCc1ccccc1)c1c[nH]c2ccc(F)cc2c1=O | -17.9% (inactive)
59 | CN(O)C(=S)c1ccccc1 | 24.5% (inactive)
60 | Cc1cc([N+](=O)[O-])ccc1NS(=O)(=O)c1ccccc1 | 11.2% (inactive)
61 | c1ccc(C(=NNc2nc3ccccc3s2)c2ccccn2)cc1 | -40.5% (inactive)
62 | NC(=O)C1CCN(C(=O)c2cc(S(=O)(=O)N3CCN(c4ccccc4)CC3)ccc2Cl)CC1 | 3.45% (inactive)
63 | CC(=O)CSc1nc(CCc2ccccc2)c(C#N)c(=O)[nH]1 | 11% (inactive)
64 | Cc1cc(NC(=O)c2cc3ccccc3o2)no1 | 18.7% (inactive)
65 | O=C(CC(=O)c1cccnc1)c1ccccc1 | -1.21% (inactive)
66 | Cc1nc(N)sc1-c1ccccc1 | -11.1% (inactive)
67 | COc1ccc(CCC(=O)Nc2ccc(Cl)c(S(=O)(=O)N3CCOCC3)c2)cc1OC | -60.3% (inactive)
68 | CCCN(CCC)CC(O)COc1ccccc1C(=O)Nc1ccccc1 (stereo not drawn) | 102% (active)
69 | CC(C)(C)C(=O)Nc1cccc(-c2ccc[nH]2)n1 | 5.41% (inactive)
70 | O=C1C2C3C=CC(C3)C2C(=O)N1c1ncc([N+](=O)[O-])s1 (stereo not drawn) | 8.82% (inactive)
71 | NS(=O)(=O)c1ccc(CNC(=S)NC(=O)c2ccco2)cc1 | 304% (active)
72 | Cc1csc(NC(=O)C2=COCCO2)n1 | 11% (inactive)
73 | O=C(CSC(=S)N1CCOCC1)c1ccccc1 | -13.4% (inactive)
74 | COc1cccc2oc(CCc3ccccc3)cc(=O)c12 | 4.54% (inactive)
75 | COc1ccc(CCNC(=O)c2ccc(NC(=O)CC3SC(N4CCCCC4)=NC3=O)cc2)cc1OC (stereo not drawn) | -66.6% (inactive)

Row | Compound | activation
76 | O=C1C(=O)N(c2ccccc2)C(c2ccccc2)C1c1ccccc1 (stereo not drawn) | -3.47% (inactive)
77 | NS(=O)(=O)c1ccc(NC(=O)COC(=O)c2ccco2)cc1 | -5.86% (inactive)
78 | O=C(O)c1ccc([N+](=O)[O-])cc1Sc1ccsc1 | -7.71% (inactive)
79 | CCOC(=O)c1c(C)[nH]c(C(=O)OCC(=O)N2CCCC2=O)c1C | 24.7% (inactive)
80 | CC/C(=C(/c1ccccc1)c1ccc(OCC[N+](C)(C)C)cc1)c1ccccc1 | 44.1% (inactive)
81 | Cc1nn(-c2ncccn2)c2c1C(=O)CC(C)(C)C2Br (stereo not drawn) | -6.98% (inactive)
82 | O=C(COC(=O)c1ccc(O)cc1O)NC(=O)c1ccccc1 | 38.7% (inactive)
83 | NN=C(NN=Cc1ccccc1)c1ccccc1 | 1.04% (inactive)
84 | Cc1ccc2c(c1)NC(=O)[C@@]1(C)[C@@H](c3ccccc3)[C@H]3COc4ccc(Cl)cc4[C@@H]3N1C2=O | 138% (active)
85 | NS(=O)(=O)c1ccc(CCNC(=O)c2ccc(Cl)c(S(=O)(=O)N3CCCCCC3)c2)cc1 | -32.8% (inactive)
86 | COC1C(CO)OC(n2cnc3c(=S)nc(N)[nH]c32)C1O (stereo not drawn) | 8.65% (inactive)
87 | COc1cc(O)c2c(=O)c3c(O)c(O)ccc3oc2c1OC | -10.1% (inactive)
88 | COc1cccc(/C=N/Nc2ccc(S(=O)(=O)Nc3ccccc3C(=O)O)cc2[N+](=O)[O-])c1O | 4.5% (inactive)
89 | CCOC(=O)C1CCCN(C(=O)C2CCN(S(=O)(=O)c3ccc(Cl)c(C(F)(F)F)c3)CC2)C1 (stereo not drawn) | 22.7% (inactive)
90 | O=C1OCC2=C1C(c1ccc(Cl)cc1)c1cc3c(cc1O2)OCO3 (stereo not drawn) | -14% (inactive)
91 | O=C(NN=Cc1ccccc1O)NN=Cc1ccccc1O | -79.8% (inactive)
92 | CCOc1cc(C2C(C(=O)c3ccco3)=C(O)C(=O)N2Cc2ccccc2)ccc1O (stereo not drawn) | 21.9% (inactive)
93 | C(#CCN1CCOCC1)CCCN1CCOCC1 | 16.4% (inactive)
94 | C#CCOCCOCCOCCNc1nc(N2CCN(C(=O)Cn3cc(CCO)nn3)CC2)nc(N2CCN(C(=O)Cn3cc(CCCN=C(N)N)nn3)CC2)n1 | 17.5% (inactive)
95 | COc1ccc(C(C(=O)NC2CCCCC2)N(C(=O)c2snc(C(N)=O)c2N)c2ccccc2OC)cc1 (stereo not drawn) | 13.6% (inactive)
96 | Cc1nc(N)nc(Cl)c1CCC1OCCO1 | 19.5% (inactive)
97 | COc1cc(/C=C/c2ccc(/C=C/c3cc(OC)c(OC)c(OC)c3)cc2)cc(OC)c1OC | -51.2% (inactive)
98 | O=C1/C(=C\c2ccc([N+](=O)[O-])cc2)CS(=O)(=O)C/C1=C/c1ccc([N+](=O)[O-])cc1 | -17.7% (inactive)
